TCR CD3 inh: inhibitors of human TCR-CD3 interaction, primary screen, biochemical, fluorescence, TAMRA-labeled TCR probe | actives 0.37% (n = 360,000) | AID 651800, 2012 | inhibition, % at 9.4 µM | T-cell receptor (TCR); in the data active means inhibition above about 19%;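 further: recombinant mutant TCR 2C K166C tagged with TAMRA read by polarization; 0% = receptor in buffer alone and 100% = receptor with positive control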
SIAE primary: human SIAE inhibitors, primary screen, biochemical, fluorescence polarization, FP-Rh probe, 1536-well HTS | Sialate O-acetylesterase (Homo sapiens), Q9HAT2 | inhibition, % at 9.66 µM | actives 0.69% (n = 370,000) | SIAE FP-Rh probe binding | AID 1053197, 2014;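 active means inhibition above a cutoff: mean of compounds within the control limits plus 3 SD of those, cut at about 17% in these data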;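 further: 0% = plate median of compound wells and 100% = probe without SIAE protein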
TDP2 inh: human TDP2 enzyme inhibitors, primary screen, biochemical, epi absorbance, recombinant enzyme | Tyrosyl-DNA phosphodiesterase 2 (Homo sapiens), O95551 | T5PNP hydrolysis, p-nitrophenol absorbance 415 nm | inhibition, % at 12.8 µM | actives 0.34% (n = 370,000);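 active means inhibition above the mean of all tested compounds plus 3 SD, set per campaign, cut at about 25% in these data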;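 further: 0% = DMSO with enzyme and 100% = buffer with substrate but no TDP2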
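Assay system: recombinant human TDP2 / Reagent: T5PNP substrate at 5 mM, a TopII-DNA adduct mimic / Measured by: epi absorbance from released p-nitrophenol / Evaluation: % inhibition relative to enzyme-containing and enzyme-free wells / Control set: enzyme-free and DMSO wells / Replicates: each compound tested once, singlicate / Schedule: enzyme reaction with compound for 2 h at 37 °C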
Apaf-1 inh: inhibitors of human Apaf-1 apoptosome, primary screen, biochemical, DEVD-Rh110 fluorescence, uHTS; Apoptotic protease-activating factor 1 (Homo sapiens), O14727; reconstituted apoptosome caspase-3 activity; inhibition, % at 20 µM; actives 0.71% (n = 330,000); AID 489030, 2010; active means inhibition of at least 40% at 20 µM;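 further: plate controls were DMSO wells for no effect and DEVD-CHO caspase inhibitor wells for full effect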
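detection = Rh110 fluorescence intensity | test system = biochemical Apaf-1 apoptosome reconstitution | also added = cytochrome c and DEVD-Rh110 substrate | schedule = 30 min plus 50 min, RT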
GSTO1 inh: inhibitors of recombinant GSTO1, primary screen, counter-screen for RBBP9 inhibitor project, biochemical, fluorescence polarization. Glutathione S-transferase omega-1 (Homo sapiens), P78417. activity-based probe fluorescence polarization. inhibition, % at 5.96 µM. actives 1.1% (n = 300,000). AID 1974, 2009;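 active means inhibition above the campaign mean inhibition plus 3 SD, cut at about 35% in these data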;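 further: 0% = GSTO1-1 with DMSO and 100% = wells lacking GSTO1-1 enzyme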
PAD4 FP inh: human PAD4 inhibitors, primary screen, biochemical, fluorescence polarization, 1536-well format | recombinant PAD4, RCA probe fluorescence polarization | inhibition, % at 6.36 µM | actives 0.41% (n = 330,000) | AID 485272, 2010;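 active means percent inhibition above a cutoff equal to the mean of all tested compounds plus 3 SD, cut at about 15% in these data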;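 further: 0% = PAD4 with RCA probe and DMSO and 100% = probe without PAD4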
Target sequence (Q9UM07 whole entry, looked up): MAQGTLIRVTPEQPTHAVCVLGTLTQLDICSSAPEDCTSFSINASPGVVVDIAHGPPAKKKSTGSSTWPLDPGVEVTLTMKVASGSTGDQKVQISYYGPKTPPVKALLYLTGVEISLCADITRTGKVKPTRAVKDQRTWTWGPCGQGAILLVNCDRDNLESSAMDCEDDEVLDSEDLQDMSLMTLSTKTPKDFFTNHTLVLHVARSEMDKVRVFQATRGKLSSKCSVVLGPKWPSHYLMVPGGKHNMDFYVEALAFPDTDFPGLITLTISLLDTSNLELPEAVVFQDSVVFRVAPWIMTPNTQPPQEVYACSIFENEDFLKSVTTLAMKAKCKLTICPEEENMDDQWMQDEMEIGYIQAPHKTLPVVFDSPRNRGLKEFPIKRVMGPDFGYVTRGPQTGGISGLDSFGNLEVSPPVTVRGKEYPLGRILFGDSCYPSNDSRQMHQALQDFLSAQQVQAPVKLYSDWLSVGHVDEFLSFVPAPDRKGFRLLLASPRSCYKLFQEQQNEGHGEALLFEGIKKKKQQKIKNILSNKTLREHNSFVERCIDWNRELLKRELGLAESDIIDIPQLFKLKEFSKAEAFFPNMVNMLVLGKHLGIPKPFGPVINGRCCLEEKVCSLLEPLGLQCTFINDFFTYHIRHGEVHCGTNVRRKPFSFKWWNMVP
Apaf-1 inh conf2: Apaf-1 inhibitors, single-dose retest, confirmation, biochemical, fluorescence, DEVD-Rh110, 20 µM | actives 25% (n = 1,800) | shares compounds with Apaf-1 inh | inhibition, % at 20 µM | reconstituted apoptosome, caspase-3 DEVD-Rh110 fluorescence;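 active means mean inhibition of at least 40% at 20 µM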;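 further: plate controls were DMSO wells for no effect and DEVD-CHO caspase inhibitor control wells for full effect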
Rh110 quench: Rh110 fluorescence interference by putative Apaf-1 inhibitors, confirmation, artefact control for Apaf-1 inhibitor project, biochemical, 20 µM. AID 504615, 2011. shares compounds with Apaf-1 inh. activation (fluorescence interference), % at 20 µM. 1,800 tested, under 10 active. quenched caspase reaction;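 active means signal rise of 40% or more at 20 µM, treated as a fluorescence artifact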
Apaf1 inh interf: fluorescence interference of Apaf-1 inhibitor hits, dose response, artefact control for Apaf-1 inhibitor project; shares compounds with Apaf-1 inh; fluorescence interference counterscreen, Apaf-1 assay format; IC50, µM; 460 tested, under 10 active; call rule not given here
Numbers without * were called inactive; · = no result given. Only some compounds are listed: those with a hit (about 2.4% of all), similar ones and a draw of the others.

SMILES	TCR CD3 inh	SIAE primary	TDP2 inh	Apaf-1 inh	GSTO1 inh	PAD4 FP inh	Apaf-1 inh conf2	Rh110 quench	others
CCC[C@@H](CN1CCC[C@H]1CN1C(N)=NC[C@@H]1Cc1ccccc1)N1C[C@@H]([C@H](C)CC)N(CCc2ccc(Cl)c(Cl)c2)C1=N	·	·	·	67*	·	-3	9	2
CCC[C@@H](CN1CCC[C@H]1CN1C(N)=NC[C@@H]1Cc1ccccc1)N1C[C@@H](Cc2ccccc2)N(CCc2ccc(Cl)c(Cl)c2)C1=N	-3	11	4	78*	·	0	30	-5
Cc1cc(C)cc(NC(=O)CSc2nnc(-c3ccc(S(=O)(=O)N4CCCC4)cc3)o2)c1	4	-2	8	-12	-1	6	·	·
COc1ccc2[nH]c(=O)c(CNc3ccccc3OC)cc2c1	5	11	11	51*	9	-4	43*	5	Apaf1 inh interf=>100
COc1ccc(C(=O)COC(=O)CCCN=C2NS(=O)(=O)c3ccccc32)c(OC)c1	-1	5	-4	51*	-8	-4	9	1
CCOC(=O)c1cc2cc3ccccc3cc2[nH]1	-5	4	-4	58*	5	7	11	7
Cc1ccc(-n2c(SCC(=O)Nc3cc(C)on3)nc3c([nH]c4ccccc43)c2=O)cc1	0	-5	6	54*	-4	2	14	-5
CC(=O)c1ccc(NC(=O)CC2Nc3cccc4cccc(c34)NC2=O)cc1 (stereo not drawn)	9	9	-1	89*	41*	-8	16	3
CCOC(=O)c1ccc(NC(=O)CSc2nc(C)nc3c2c(=O)n(C)c(=O)n3C)cc1	12	-4	1	13	1	5	·	·
CCc1ccc(-c2nc(C(N)=O)c3[nH]c(=O)n(-c4ccccc4OC)c3n2)cc1	-5	-8	-9	19	0	3	·	·
CC(C)(C)c1ccc(-c2nn(CCC#N)cc2/C=N/O)cc1	2	8	-10	50*	4	-2	39	7
Cc1ccc(/C=C2\SC(=S)N(C3CCS(=O)(=O)C3)C2=O)o1 (stereo not drawn)	0	5	-3	6	14	-1	·	·
Cn1c(=O)c2c(ncn2CC(=O)N2CCOCC2)n(C)c1=O	6	5	14	-6	0	-3	·	·
CCCCCCSc1cc(-c2nc3cnccn3c2NCCCC)ccc1OC	·	·	·	46*	·	2	20	17
CC1CCCC(C)N1C(=O)COC(=O)CNC(=O)c1ccccc1F (stereo not drawn)	-7	0	6	6	·	-2	·	·
COc1ccc(-c2nnc(-c3cccs3)o2)cc1OC	-3	0	0	-3	-12	3	·	·
CC1(C)Cc2c(sc(NC(=O)COc3cccc4ccccc34)c2C#N)C(C)(C)N1	2	-9	-12	46*	2	3	39	-3
COc1ccc(/C=N/NC(=O)c2ccc(C)cc2)cc1CN1CCN(c2ccc(F)cc2)CC1	·	·	·	10	-6	2	·	·
O=C(O)c1ccccc1C(=O)c1ccc2c(c1)N(Cc1cccc(F)c1)C(=O)CO2	2	3	9	20	2	6	·	·
CCc1ccccc1OCC(=O)Nc1ccc(N2CCCC2)cc1C	-2	6	-3	43*	·	·	26	4
O=C(CC(c1ccccc1)c1ccccc1O)NCc1ccccc1 (stereo not drawn)	-3	0	-3	10	0	2	·	·
CC(C)(C)NC(=O)C(c1ccc(O)cc1)N(C(=O)CCC(=O)Nc1nccs1)c1cccc(F)c1 (stereo not drawn)	7	3	13	-3	2	-5	·	·
CCN(CC)c1ccc(/C=C2\C(=N)N3N=C(CC(=O)N4CCOCC4)SC3=NC2=O)cc1	-6	-17	-6	2	-4	-10	·	·
Cc1ccc(-c2cn3cccnc3n2)cc1	-7	-8	-5	-8	5	-5	·	·
Cc1ccc(CONS(=O)(=O)c2cc(C)ccc2C)cc1	1	-18	0	8	·	0	·	·
SMILES	TCR CD3 inh	SIAE primary	TDP2 inh	Apaf-1 inh	GSTO1 inh	PAD4 FP inh	Apaf-1 inh conf2	Rh110 quench	others
Cc1cc(C)cc(OCC(O)CN2CCN(C(=O)c3ccco3)CC2)c1 (stereo not drawn)	3	4	8	-1	-5	-6	·	·
CCOC(=O)N1CCN(S(=O)(=O)c2ccc(C(=O)N(CCCN(C)C)c3nc4ccc(CC)cc4s3)cc2)CC1	-4	-2	-15	55*	8	3	7	3
O=C(NC(=S)Nc1ccc(CN2CCCCC2)cc1)c1cccc(OCc2ccccc2)c1	-1	1	-8	43*	-7	1	17	17
O=C(NCc1cccs1)c1ccccc1[N+](=O)[O-]	10	-3	0	-14	1	-4	·	·
O=C(COc1ccc(F)cc1)Nc1ccc(-n2cnnn2)cc1	-5	-12	-6	3	1	-5	·	·
CC(C)[C@@H]1CN=C(N)N1C[C@@H]1CCCN1C[C@H](C)N1C[C@@H](Cc2ccccc2)N(CCc2ccc(Cl)c(Cl)c2)C1=N	·	·	·	54*	·	-2	13	-1
COc1ccccc1-n1c([S-])c(C(=O)Nc2ccccc2C(F)(F)F)[n+]2ccc(C(=O)NCCO)cc12	-4	-6	-1	2	-3	-8	·	·
CCc1nc2ccccc2[nH]1	-3	-2	9	-15	2	-3	·	·
CN(C(=S)Nc1ccc(SC(F)F)cc1)c1ccc(O)cc1	4	17	11	70*	66*	11	5	2
Cc1ccc(S(=O)(=O)N2CCN(C(=O)CCOc3cc(C)ccc3C)CC2)cc1	-2	4	8	40*	·	-7	24	6
